These results are taken from ChEMBL document CHEMBL1152922, “7-O-methylkaempferol and -quercetin glycosides from the whole plant of Nervilia fordii” (J Nat Prod, 2009).

Data set [1] can be described thus: Cytotoxicity against african green monkey Vero cells after 3 days by MTT assay. The data set is classed as cell-based. The following applies: chlorocebus sabaeus, read-out: MNCC.
The subject of data set [2] is Human alphaherpesvirus 1. In words: Antiviral activity against HSV1 infected in african green monkey Vero cells assessed as total inhibitory concentration after 3 days by plaque reduction assay. It is filed as functional. In short, it runs like this:
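Vero cells seeded in 24-well plates and grown 24 h, then infected with 30 PFU HSV-1 in the presence of a range of sample concentrations. Samples were diluted in DMEM with 2% FBS at pH 7.2, and medium alone served as control. Wells were overlaid with 1% methylcellulose medium and incubated 3 days, then formalin-fixed and crystal violet-stained. Plaques were counted, and the 100%-inhibitory concentration was read from plots.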
On the technique in general: In a plaque reduction assay, fewer plaques than in the control indicate reduced infectivity or spread.

Data set [3] relates to Human alphaherpesvirus 1. As to the kind of experiment: Antiviral activity against HSV1 infected in african green monkey Vero cells assessed as inhibition of virus-induced cytopathic effect after 3 days. The note with it: Human alphaherpesvirus 1, Vero, 72 h. A general note: Damage to the host cells serves as the signal in cytopathic effect assays.

Activity calls are given as the source filed them. The calls are words filed in the database; no cut-off is given here.

As for `COc1cc(O)c2c(=O)c(O[C@@H]3O[C@H](CO)[C@@H](O)[C@H](O)[C@H]3O)c(-c3ccc(O)c(OC)c3)oc2c1`, the MNTC at 72 h in data set [1] came to 200 µM. Also, in the data set with Human alphaherpesvirus 1 [2], the result was inactive.
On to `Nc1nc2c(ncn2COCCO)c(=O)[nH]1` [ACYCLOVIR], for which the MNTC at 72 h in data set [1] is 1110 µM. Moreover, the IC50 in the data set on Human alphaherpesvirus 1 [3] was determined as 4.3 µM.
As for `COc1cc(O)c2c(=O)c(O[C@@H]3O[C@H](CO)[C@@H](O[C@@H]4O[C@H](CO)[C@@H](O)[C@H](O)[C@H]4O)[C@H](O)[C@H]3O)c(-c3ccc(O)cc3)oc2c1` [NERVILIFORDIN B], in data set [1], the MNTC at 72 h was 160 µM. Also, in the data set with Human alphaherpesvirus 1 [2], the outcome was inactive.
In the same order, the values of `COc1cc(O)c2c(=O)c(O)c(-c3ccc(O)c(O)c3)oc2c1` [RHAMNETIN] are 80 µM and “inactive”.
In the same order, the values of `COc1cc(O)c2c(=O)c(O)c(-c3ccc(O)cc3)oc2c1` [RHAMNOCITRIN] are 80 µM and “inactive”.
The like results for `COc1cc(O)c2c(=O)c(O)c(-c3ccc(O)c(OC)c3)oc2c1` [RHAMNAZIN] were, in that order, 40 µM and “inactive”.
Take `COc1cc(O)c2c(=O)c(O[C@@H]3O[C@H](CO)[C@@H](O[C@@H]4OC[C@@H](O)[C@H](O)[C@H]4O)[C@H](O)[C@H]3O)c(-c3ccc(O)cc3)oc2c1` [NERVILIFORDIN A]: the MNTC at 72 h in data set [1] was 170 µM. Also, the result in the data set on Human alphaherpesvirus 1 [2] was inactive.
Consider `COc1cc(O)c2c(=O)c(O[C@@H]3O[C@H](CO)[C@@H](O)[C@H](O)[C@H]3O)c(-c3ccc(O[C@@H]4O[C@H](CO)[C@@H](O)[C@H](O)[C@H]4O)cc3)oc2c1` [COMPLANATUSIDE], for which, in data set [1], the MNTC at 72 h was determined as 320 µM. In the data set with Human alphaherpesvirus 1 [2], the result was inactive.
The like results for `O=c1cc(-c2ccc(O)cc2)oc2c([C@@H]3O[C@H](CO)[C@@H](O)[C@H](O)[C@H]3O)c(O)c([C@@H]3O[C@H](CO)[C@@H](O)[C@H](O)[C@H]3O)c(O)c12` were, in that order, 170 µM and “inactive”.
The like results for `COc1cc(O)c2c(=O)c(O[C@@H]3O[C@H](CO)[C@@H](O[C@@H]4O[C@H](CO)[C@@H](O)[C@H](O)[C@H]4O)[C@H](O)[C@H]3O)c(-c3ccc(O)c(O)c3)oc2c1` [NERVILIFORDIN C] were, in that order, 160 µM and “inactive”.
In the case of `O=c1ccc2cc(O)c(O)cc2o1` [ESCULETIN], in data set [1], the MNTC at 72 h came out at 140 µM. In addition, the Activity in the data set on Human alphaherpesvirus 1 [2] is 0.14 mM.

In general, IC50 refers to the concentration needed to halve the response being measured.
